Assay results taken from ChEMBL document CHEMBL3217604, “4-Alkyloxyimino-cytosine nucleotides: tethering approaches to molecular probes for the P2Y6 receptor” (Medchemcomm, 2013).
Calls of active or inactive are those of the source. The rule behind the calls is not given here.

Key:
P2Y purinoceptor 2 [1] = target: T1, P2Y purinoceptor 2 (Homo sapiens, UniProt P41231); experiment: Agonist activity at human recombinant P2Y2 receptor expressed in human 1321N1 cells using [3H]inositol as substrate assessed as [3H]inositol phosphate formation after 30 mins by liquid scintillation counting analysis; assay type: functional, cell-based
Procedure, shortened: (§1)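 PLC activation measured in 1321N1 human astrocytoma cells stably expressing recombinant hP2Y2, hP2Y4 or hP2Y6 receptor; potency given as EC50 or % activation.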

P2Y purinoceptor 4 [2] = target: T2, P2Y purinoceptor 4 (Homo sapiens, UniProt P51582); experiment: Agonist activity at human recombinant P2Y4 receptor expressed in human 1321N1 cells using [3H]inositol as substrate assessed as [3H]inositol phosphate formation after 30 mins by liquid scintillation counting analysis; assay type: functional, cell-based; procedure, shortened: as §1
P2Y purinoceptor 6 [3] = target: T3, P2Y purinoceptor 6 (Homo sapiens, UniProt Q15077); experiment: Agonist activity at human recombinant P2Y6 receptor expressed in human 1321N1 cells using [3H]inositol as substrate assessed as [3H]inositol phosphate formation after 30 mins by liquid scintillation counting analysis; assay type: functional, cell-based; procedure, shortened: as §1
P2Y purinoceptor 4 [4] = target: T2, P2Y purinoceptor 4; experiment: Agonist activity at human recombinant P2Y4 receptor expressed in human 1321N1 cells using [3H]inositol as substrate assessed as [3H]inositol phosphate formation at 10 uM after 30 mins by liquid scintillation counting analysis; assay type: functional, cell-based; procedure, shortened: as §1
P2Y purinoceptor 6 [5] = target: T3, P2Y purinoceptor 6; experiment: Binding affinity to human recombinant P2Y6 receptor expressed in human 1321N1 cells at 400 nM after 60 mins by flow cytometry; assay type: cell-based
P2Y purinoceptor 2 [6] = target: T1, P2Y purinoceptor 2; experiment: Agonist activity at human recombinant P2Y2 receptor expressed in human 1321N1 cells using [3H]inositol as substrate assessed as [3H]inositol phosphate formation at 10 uM after 30 mins by liquid scintillation counting analysis; assay type: functional, cell-based; procedure, shortened: as §1

T2 sequence (P51582 whole entry): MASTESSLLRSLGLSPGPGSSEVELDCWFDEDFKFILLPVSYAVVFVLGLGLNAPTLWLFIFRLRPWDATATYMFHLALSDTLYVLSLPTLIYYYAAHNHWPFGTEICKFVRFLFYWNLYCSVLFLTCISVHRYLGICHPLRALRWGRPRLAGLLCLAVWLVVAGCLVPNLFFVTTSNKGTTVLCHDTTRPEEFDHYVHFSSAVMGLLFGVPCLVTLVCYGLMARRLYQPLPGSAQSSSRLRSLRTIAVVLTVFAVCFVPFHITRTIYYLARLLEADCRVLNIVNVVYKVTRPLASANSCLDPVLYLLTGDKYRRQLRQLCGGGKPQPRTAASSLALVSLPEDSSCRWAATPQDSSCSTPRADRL
T1 sequence (P41231 whole entry): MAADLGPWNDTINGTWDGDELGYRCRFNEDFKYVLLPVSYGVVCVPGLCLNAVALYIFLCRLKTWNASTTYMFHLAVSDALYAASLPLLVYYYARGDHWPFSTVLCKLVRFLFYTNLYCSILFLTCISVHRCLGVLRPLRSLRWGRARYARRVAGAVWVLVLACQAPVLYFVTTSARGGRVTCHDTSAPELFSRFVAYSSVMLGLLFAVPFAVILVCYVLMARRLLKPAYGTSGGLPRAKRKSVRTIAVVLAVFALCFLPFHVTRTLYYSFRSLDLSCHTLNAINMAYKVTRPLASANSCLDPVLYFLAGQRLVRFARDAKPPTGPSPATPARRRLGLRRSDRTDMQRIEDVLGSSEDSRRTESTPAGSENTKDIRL
T3 sequence (Q15077 whole entry): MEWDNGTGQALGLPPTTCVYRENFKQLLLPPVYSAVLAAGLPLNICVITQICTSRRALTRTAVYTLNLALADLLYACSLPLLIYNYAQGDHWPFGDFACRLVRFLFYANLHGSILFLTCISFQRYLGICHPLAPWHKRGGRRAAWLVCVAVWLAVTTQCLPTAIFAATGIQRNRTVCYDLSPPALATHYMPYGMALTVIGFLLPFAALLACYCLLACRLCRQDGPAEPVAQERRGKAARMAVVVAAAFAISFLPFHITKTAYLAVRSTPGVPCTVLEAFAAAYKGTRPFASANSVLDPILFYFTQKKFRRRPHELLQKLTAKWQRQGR

Structure (SMILES)	EC50 (P2Y purinoceptor 2 [1]) [µM]	EC50 (P2Y purinoceptor 4 [2]) [µM]	EC50 (P2Y purinoceptor 6 [3]) [µM]	Activity (P2Y purinoceptor 4 [4]) [%]	Activity (P2Y purinoceptor 6 [5])	Activity (P2Y purinoceptor 2 [6]) [%]
O=c1[nH]/c(=N\OCc2ccc(Br)cc2)ccn1[C@@H]1O[C@H](COP(=O)(O)OP(=O)(O)O)[C@@H](O)[C@H]1O	5.2	7.44	0.032	–	–	–
CO/N=c1/ccn([C@@H]2O[C@H](COP(=O)(O)OP(=O)(O)OP(=O)(O)Oc3ccc4ccccc4c3)[C@@H](O)[C@H]2O)c(=O)[nH]1	2.9	–	0.731	< 50	–	–
O=c1ccn([C@@H]2O[C@H](COP(=O)(O)OP(=O)(O)OP(=O)(O)OC[C@H]3O[C@@H](n4cc/c(=N/OCc5ccccc5)[nH]c4=O)[C@H](O)[C@@H]3O)[C@@H](O)[C@H]2O)c(=O)[nH]1	1.7	0.636	0.126	–	–	–
C#CCCC#Cc1cccc(CO/N=c2/ccn([C@@H]3O[C@H](COP(=O)(O)OP(=O)(O)O)[C@@H](O)[C@H]3O)c(=O)[nH]2)c1	3.9	0.952	0.1	–	–	–
N=c1ccc2c(-c3ccc(C(=O)NCCCCCCn4cc(CCC#Cc5cccc(CO/N=c6/ccn([C@@H]7O[C@H](COP(=O)(O)O)[C@@H](O)[C@H]7O)c(=O)[nH]6)c5)nn4)cc3C(=O)O)c3ccc(N)c(S(=O)(=O)O)c3oc-2c1S(=O)(=O)O	–	–	–	–	inactive	–
O=c1[nH]/c(=N\OCc2ccc(I)cc2)ccn1[C@@H]1O[C@H](COP(=O)(O)OP(=O)(O)O)[C@@H](O)[C@H]1O	–	–	0.148	< 50	–	–
O=c1[nH]/c(=N\OCc2ccc([N+](=O)[O-])cc2)ccn1[C@@H]1O[C@H](COP(=O)(O)OP(=O)(O)O)[C@@H](O)[C@H]1O	3.3	2.2	0.041	–	–	–
C#CCCOP(=O)(O)OP(=O)(O)OP(=O)(O)OC[C@H]1O[C@@H](n2cc/c(=N/OCc3ccccc3)[nH]c2=O)[C@H](O)[C@@H]1O	–	–	1.75	< 50	–	< 50
